# Source: ChEMBL document CHEMBL4725283, “Selective Peptidomimetic Inhibitors of NTMT1/2: Rational Design, Synthesis, Characterization, and Crystallographic Studies” (J Med Chem, 2020)
# The source made the active and inactive calls. The calls are words filed in the database; no cut-off is given here. Where a SMILES comes first, the peptide text is derived from it. [ ]: non-standard residue; d: D form. The star is where a group is joined. ξ: configuration not given here. ξαMeP = CC1(C(=O)O)CCCN1; X1 = O=C(Cc1ccc(O)cc1)*; PhAc = O=C(Cc1ccccc1)*; Bz = O=C(c1ccccc1)*
# Assays:
# [1] = target: T1, N-terminal Xaa-Pro-Lys N-methyltransferase 1 (Homo sapiens, UniProt Q9BV86); test: (§1) Inhibition of recombinant human full-length His6-tagged NTMT1 (1 to 222 residues) expressed in Escherichia coli BL21-CodonPlus(DE3)-RIL competent cells pre-incubated for 10 mins in presence of SAM and SAHH before RCC1-6 addition and measured after 15 mins by fluorescence based SAHH-coupled assay
# T1 sequence (Q9BV86 whole entry): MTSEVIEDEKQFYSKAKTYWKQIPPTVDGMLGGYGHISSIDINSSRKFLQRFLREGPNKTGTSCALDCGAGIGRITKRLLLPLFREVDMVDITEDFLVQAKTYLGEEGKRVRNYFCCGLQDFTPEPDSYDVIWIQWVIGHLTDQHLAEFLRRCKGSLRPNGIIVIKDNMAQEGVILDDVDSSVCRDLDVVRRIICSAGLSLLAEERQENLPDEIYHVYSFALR
# Summary of the method: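 Pre-incubated 10 min at 37 °C, then started with RCC1-6 (10 µL of 50 µM stock in 100 µL). Line 11 screened at 30 µM; line 12 used 0–100 µM three-fold series, four-parameter fit. Triplicate.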
# [2] = target: T2, N-terminal Xaa-Pro-Lys N-methyltransferase 1 (Homo sapiens) (UniProt Q9BV86); test: Substrate activity at recombinant human full-length His6-tagged NTMT1 (1 to 222 residues) expressed in Escherichia coli BL21-CodonPlus(DE3)-RIL competent cells by MALDI-MS analysis
# T2 sequence (whole entry): T1 sequence (Q9BV86 whole entry)
# [3] = target: N-terminal Xaa-Pro-Lys N-methyltransferase 2 (Homo sapiens, UniProt Q5VVY1); test: Binding affinity to recombinant human full-length His6-tagged NTMT2 by ITC assay
# N-terminal Xaa-Pro-Lys N-methyltransferase 2, sequence (Q5VVY1 whole entry): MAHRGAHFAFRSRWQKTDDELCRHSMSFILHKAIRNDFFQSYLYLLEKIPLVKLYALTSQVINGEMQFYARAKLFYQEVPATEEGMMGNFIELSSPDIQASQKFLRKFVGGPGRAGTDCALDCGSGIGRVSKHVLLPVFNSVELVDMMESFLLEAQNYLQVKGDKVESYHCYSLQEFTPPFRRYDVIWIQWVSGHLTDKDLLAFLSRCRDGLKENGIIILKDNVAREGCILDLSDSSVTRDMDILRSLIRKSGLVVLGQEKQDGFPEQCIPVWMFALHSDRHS
# Summary of the method: (§2)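 ITC at 25 °C. Purified protein (NTMT1 for line 1, NTMT2 for line 2) in 20 mM Tris-HCl pH 7.5, 150 mM NaCl, 0.5 mM TCEP at 30–50 µM final. Compound at 0.5–1 mM in the same buffer, titrated in as 26 injections of 10 µl, 180 s apart, reference power 15 µcal/sec.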
# [4] = target: T1, N-terminal Xaa-Pro-Lys N-methyltransferase 1; test: Binding affinity to recombinant human full-length His6-tagged NTMT1 (1 to 222 residues) by ITC assay; summary of the method: as §2
# [5] = target: T2, N-terminal Xaa-Pro-Lys N-methyltransferase 1 (Homo sapiens); test: Inhibition of NTMT1 in human HCT116 cells assessed as decrease in me3-SPK level at 100 uM incubated for 72 hrs by Western blot analysis; type: cell-based
# Summary of the method: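 HCT116 cells seeded at 20,000 cells/well and treated 3 days with compound or PBS. Lysed in RIPA for 30 min on ice; equal protein (BCA) run on 12.5% SDS-PAGE and transferred to PVDF. Blotted with anti-me3-SPK (1:5000) overnight at 4 °C, with Lamin B1, SET and RCC1 antibodies, then HRP anti-rabbit.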
# [6] = Drug penetration in human HCT116 cells at 1 uM by MALDI-MS analysis; type: ADME, cell-based; details: hct-116, 1 µM
# Summary of the method: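 HCT116 cells in McCoy's 5A with 10% FBS and 1% antibiotic-antimycotic, seeded at 0.1 × 10^6 cells/mL in 24-well plates and incubated overnight at 37 °C, 5% CO2. Compound added and incubation continued for the specified time; TAT peptide run as control. Cells washed three times with PBS, freeze-lysed twice in liquid nitrogen, and lysate analysed by MALDI (DHB matrix) for intracellular compound.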
# [7] = target: T2, N-terminal Xaa-Pro-Lys N-methyltransferase 1 (Homo sapiens); test: as §1, with “cells at 30 uM” for “cells”, “assay relative to control” for “assay”; details: time 25.0 min
# Summary of the method: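 Pre-incubated 10 min at 37 °C, then started with RCC1-6 (10 µL of 50 µM stock in 100 µL). Read Ex 370/Em 500 nm for 15 min at 37 °C. Line 11 screened at 30 µM; line 12 used 0–100 µM three-fold series, four-parameter fit. Triplicate.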
Compound,IC50 [1] [µM],Activity [2],also measured
N=C(N)NCCC[C@H](NC(=O)[C@H](CCCCN)NC(=O)[C@@H]1CCCN1C(=O)Cc1ccc(N)cc1)C(N)=O,4.3,inactive,–
CC1(C(=O)N[C@@H](CCCCN)C(=O)N[C@@H](CCCNC(=N)N)C(N)=O)CCCN1C(=O)Cc1ccccc1 (stereo partly drawn) (PhAc-[ξαMeP]-Lys-Arg-NH2),> 100,inactive,–
C[C@H](NC(=O)[C@H](CCCCN)NC(=O)[C@@H]1CCCN1C(=O)Cc1ccc(O)cc1)C(N)=O,4.8,inactive,–
N=C(N)NCCC[C@H](NC(=O)[C@H](CCCCN)NC(=O)[C@@H]1CCCN1C(=O)C1CCCCC1)C(N)=O,> 100,inactive,–
N=C(N)NCCC[C@H](NC(=O)C[C@@H](CCCN)NC(=O)[C@@H]1CCCN1C(=O)Cc1ccc(O)cc1)C(N)=O,32.9,inactive,–
N=C(N)NCCC[C@H](NC(=O)[C@H](CCCCN)NC(=O)[C@@H]1CCCN1C(=O)Cc1ccc(CO)cc1)C(N)=O,–,inactive,–
N=C(N)NCCC[C@H](NC(=O)[C@H](CCCNC(=N)N)NC(=O)[C@H](CCCNC(=N)N)NC(=O)[C@H](CCCNC(=N)N)NC(=O)[C@H](CCCNC(=N)N)NC(=O)[C@H](CCCNC(=N)N)NC(=O)[C@H](CCCCN)NC(=O)[C@@H]1CCCN1C(=O)Cc1ccc(O)cc1)C(N)=O (X1-PKRRRRRR-NH2),–,–,Kd [3]: 1 µM; Kd [4]: 0.3 µM; inhibition [5]: Active; Drug uptake [6]: Active
N=C(N)NCCC[C@H](NC(=O)[C@H](CCCCN)NC(=O)[C@@H]1CCCN1C(=O)CCc1ccc(N)cc1)C(N)=O,12,inactive,–
N=C(N)NCCC[C@H](NC(=O)[C@H](CCCCN)NC(=O)[C@@H]1CCCN1C(=O)C1CCCC1)C(N)=O,> 100,inactive,–
N=C(N)NCCC[C@H](NC(=O)[C@H](CCCCN)NC(=O)[C@@H]1CCCN1C(=O)CCc1ccc(O)cc1)C(N)=O,4.5,inactive,–
N=C(N)NCCC[C@H](NC(=O)[C@H](CCCCN)NC(=O)[C@@H]1CCCN1C(=O)Cc1ccccc1)C(N)=O (PhAc-Pro-Lys-Arg-NH2),6.85,inactive,inhibition [7]: > 50%
NCCCC[C@H](NC(=O)[C@H](CCCCN)NC(=O)[C@@H]1CCCN1C(=O)Cc1ccc(O)cc1)C(N)=O,1,inactive,–
C[C@@H](O)[C@H](NC(=O)[C@H](CCCCN)NC(=O)[C@@H]1CCCN1C(=O)Cc1ccc(O)cc1)C(N)=O,4.8,inactive,–
N=C(N)NCCC[C@H](NC(=O)[C@H](CCCCN)NC(=O)[C@@H]1CCCN1C(=O)c1ccco1)C(N)=O,> 100,inactive,–
N=C(N)NCCC[C@H](NC(=O)[C@H](CCCCN)NC(=O)c1cccc(NC(=O)Cc2ccc(O)cc2)c1)C(N)=O,> 100,inactive,–
N=C(N)NCCC[C@H](NC(=O)[C@H](CCCCN)NC(=O)[C@@H]1CCCN1C(=O)c1ccccc1)C(N)=O (Bz-Pro-Lys-Arg-NH2),> 100,inactive,–
N=C(N)NCCC[C@H](NC(=O)[C@H](CCCNC(=N)N)NC(=O)[C@H](CCCNC(=N)N)NC(=O)[C@H](CCC(N)=O)NC(=O)[C@H](CCCNC(=N)N)NC(=O)[C@H](CCCNC(=N)N)NC(=O)[C@H](CCCCN)NC(=O)[C@H](CCCCN)NC(=O)[C@H](CCCNC(=N)N)NC(=O)CNC(=O)[C@H](CCCNC(=N)N)NC(=O)[C@H](CCCCN)NC(=O)[C@@H]1CCCN1C(=O)Cc1ccc(O)cc1)C(N)=O,–,–,Kd [3]: 3.4 µM; Kd [4]: 0.6 µM; Drug uptake [6]: Active
N=C(N)NCCC[C@H](NC(=O)[C@H](CCCCN)NC(=O)[C@@H]1CCCN1CCc1ccc(O)cc1)C(N)=O,> 100,inactive,–
N=C(N)NCC[C@H](CC(N)=O)NC(=O)[C@H](CCCCN)NC(=O)[C@@H]1CCCN1C(=O)Cc1ccc(O)cc1,6.4,inactive,–
N=C(N)NCCC[C@@H](NC(=O)[C@H](CCCCN)NC(=O)[C@@H]1CCCN1C(=O)Cc1ccc(O)cc1)C(N)=O,4.2,inactive,–
NCCCC[C@H](NC(=O)[C@@H]1CCCN1C(=O)Cc1ccc(O)cc1)C(=O)NCC(N)=O,13,inactive,–
N=C(N)NCCC[C@H](NC(=O)[C@H](CCCCN)NC(=O)c1ccccc1NC(=O)Cc1ccc(O)cc1)C(N)=O,> 100,inactive,–
NCCCC[C@H](NC(=O)[C@@H]1CCCN1C(=O)Cc1ccc(O)cc1)C(N)=O,16,inactive,–
COc1ccc(CC(=O)N2CCC[C@H]2C(=O)N[C@@H](CCCCN)C(=O)N[C@@H](CCCNC(=N)N)C(N)=O)cc1,> 100,inactive,–
